Experimental data reported in ChEMBL document CHEMBL3632558, “Synthesis, antimycobacterial and antibacterial activity of l-[(1R,2S)-2-fluorocyclopropyl]naphthyridone derivatives containing an oxime-functionalized pyrrolidine moiety” (2015).
In brackets after ≈: the same amount, converted by molar mass.

How the values were obtained:
Assay type in all cases: functional
[1] = test system: Klebsiella pneumoniae; assay: Antibacterial activity against Klebsiella pneumoniae 14-4 after 18 to 24 hrs
Method in brief: (§1)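 MIC by standard NCCLS reference procedure (M100-S11); lowest concentration of compound inhibiting visible bacterial growth after incubation at 35 °C for 18–24 h, read as complete inhibition of growth. Ciprofloxacin, levofloxacin and moxifloxacin run alongside as reference agents.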

[2] = test system: Escherichia coli; assay: Antibacterial activity against Escherichia coli 14-1 after 18 to 24 hrs; method in brief: as §1
[3] = test system: Staphylococcus epidermidis; assay: Antibacterial activity against methicillin-resistant Staphylococcus epidermidis 14-21 after 18 to 24 hrs
[4] = test system: Staphylococcus aureus; assay: Antibacterial activity against methicillin-sensitive Staphylococcus aureus 14-1 after 18 to 24 hrs; method in brief: as §1
[5] = test system: Klebsiella pneumoniae; assay: Antibacterial activity against Klebsiella pneumoniae 14-2 after 18 to 24 hrs; method in brief: as §1
[6] = test system: Streptococcus pneumoniae; assay: Antibacterial activity against Streptococcus pneumoniae ATCC 19615 after 18 to 24 hrs; method in brief: as §1
[7] = test system: Mycobacterium tuberculosis; assay: Antimycobacterial activity against Mycobacterium tuberculosis H37Rv ATCC 27294 by alamar blue assay
Method in brief: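 Microplate Alamar Blue Assay; MIC is the lowest concentration giving ≥90% reduction in fluorescence relative to the mean of replicate bacterium-only controls. MDR strain 6133 is resistant to isoniazid and rifampicin.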

[8] = test system: Escherichia coli; assay: Antibacterial activity against Escherichia coli ATCC 25922 after 18 to 24 hrs; method in brief: as §1
[9] = test system: Enterococcus faecium; assay: Antibacterial activity against Enterococcus faecium 14-2 after 18 to 24 hrs; method in brief: as §1
[10] = test system: Staphylococcus epidermidis; assay: Antibacterial activity against methicillin-sensitive Staphylococcus epidermidis 14-2 after 18 to 24 hrs; method in brief: as §1
[11] = test system: Staphylococcus aureus; assay: Antibacterial activity against Staphylococcus aureus CMCC 26003 after 18 to 24 hrs; method in brief: as §1
[12] = test system: Enterococcus faecalis; assay: Antibacterial activity against Enterococcus faecalis 14-2 after 18 to 24 hrs; method in brief: as §1
[13] = test system: Enterococcus faecium; assay: Antibacterial activity against Enterococcus faecium 14-6 after 18 to 24 hrs; method in brief: as §1
[14] = test system: Enterococcus faecalis; assay: Antibacterial activity against Enterococcus faecalis 14-1 after 18 to 24 hrs; method in brief: as §1
[15] = test system: Pseudomonas aeruginosa; assay: Antibacterial activity against Pseudomonas aeruginosa 14-16 after 18 to 24 hrs; method in brief: as §1
[16] = test system: Klebsiella pneumoniae; assay: Antibacterial activity against ESBL-positive Klebsiella pneumoniae 14-17 after 18 to 24 hrs; method in brief: as §1
[17] = test system: Staphylococcus epidermidis; assay: Antibacterial activity against methicillin-resistant Staphylococcus epidermidis 14-37 after 18 to 24 hrs
[18] = test system: Staphylococcus epidermidis; assay: Antibacterial activity against methicillin-resistant Staphylococcus epidermidis 14-22 after 18 to 24 hrs
[19] = test system: Pseudomonas aeruginosa; assay: Antibacterial activity against Pseudomonas aeruginosa ATCC 27853 after 18 to 24 hrs; method in brief: as §1
[20] = test system: Enterococcus faecium; assay: Antibacterial activity against Enterococcus faecium 14-5 after 18 to 24 hrs; method in brief: as §1
[21] = test system: Escherichia coli; assay: Antibacterial activity against ESBL-positive Escherichia coli 14-1 after 18 to 24 hrs; method in brief: as §1
[22] = test system: Staphylococcus aureus; assay: Antibacterial activity against methicillin-sensitive Staphylococcus aureus 14-2 after 18 to 24 hrs; method in brief: as §1
[23] = test system: Pseudomonas aeruginosa; assay: Antibacterial activity against Pseudomonas aeruginosa 14-19 after 18 to 24 hrs; method in brief: as §1
[24] = test system: Staphylococcus aureus; assay: Antibacterial activity against methicillin-sensitive Staphylococcus aureus 14-3 after 18 to 24 hrs; method in brief: as §1
[25] = test system: Pseudomonas aeruginosa; assay: Antibacterial activity against Pseudomonas aeruginosa 14-14 after 18 to 24 hrs; method in brief: as §1
[26] = test system: Klebsiella pneumoniae; assay: Antibacterial activity against Klebsiella pneumoniae 14-3 after 18 to 24 hrs; method in brief: as §1
[27] = test system: Staphylococcus aureus; assay: Antibacterial activity against methicillin-resistant Staphylococcus aureus 14-4 after 18 to 24 hrs
[28] = test system: Klebsiella pneumoniae; assay: Antibacterial activity against ESBL-positive Klebsiella pneumoniae 14-19 after 18 to 24 hrs; method in brief: as §1
[29] = test system: Escherichia coli; assay: Antibacterial activity against Escherichia coli 14-2 after 18 to 24 hrs; method in brief: as §1
[30] = test system: Escherichia coli; assay: Antibacterial activity against ESBL-positive Escherichia coli 14-2 after 18 to 24 hrs; method in brief: as §1
[31] = test system: Staphylococcus aureus; assay: Antibacterial activity against methicillin-resistant Staphylococcus aureus 14-5 after 18 to 24 hrs
[32] = test system: Enterococcus faecium; assay: Antibacterial activity against Enterococcus faecium 14-1 after 18 to 24 hrs; method in brief: as §1
[33] = test system: Klebsiella pneumoniae; assay: Antibacterial activity against ESBL-positive Klebsiella pneumoniae 14-18 after 18 to 24 hrs; method in brief: as §1
[34] = test system: Staphylococcus epidermidis; assay: Antibacterial activity against methicillin-resistant Staphylococcus epidermidis 14-39 after 18 to 24 hrs
[35] = test system: Staphylococcus aureus; assay: Antibacterial activity against methicillin-sensitive Staphylococcus aureus 14-4 after 18 to 24 hrs; method in brief: as §1
[36] = test system: Pseudomonas aeruginosa; assay: Antibacterial activity against Pseudomonas aeruginosa 14-9 after 18 to 24 hrs; method in brief: as §1
[37] = test system: Klebsiella pneumoniae; assay: Antibacterial activity against Klebsiella pneumoniae 14-1 after 18 to 24 hrs; method in brief: as §1
[38] = test system: Pseudomonas aeruginosa; assay: Antibacterial activity against Pseudomonas aeruginosa 14-15 after 18 to 24 hrs; method in brief: as §1

SMILES | MIC [1] | MIC [2] | MIC [3] | MIC [4] | MIC [5] | MIC [6] | MIC90 [7] | MIC [8] | MIC [9] | MIC [10] | MIC [11] | MIC [12] | MIC [13] | MIC [14] | MIC [15] | MIC [16] | MIC [17] | MIC [18] | MIC [19] | MIC [20] | also measured
CC1(N)CN(c2nc3c(cc2F)c(=O)c(C(=O)O)cn3[C@@H]2C[C@@H]2F)C/C1=N\OCc1ccccc1 (some centres undefined) | > 128 µg/mL | > 128 µg/mL | 64 µg/mL (≈ 132 µM) | 16 µg/mL (≈ 33.1 µM) | > 128 µg/mL | 0.5 µg/mL (≈ 1.03 µM) | 0.923 µg/mL (≈ 1.91 µM) | 2 µg/mL (≈ 4.14 µM) | > 128 µg/mL | > 128 µg/mL | 0.03 µg/mL (≈ 0.0621 µM) | 2 µg/mL (≈ 4.14 µM) | > 128 µg/mL | 128 µg/mL (≈ 265 µM) | 64 µg/mL (≈ 132 µM) | 128 µg/mL (≈ 265 µM) | 128 µg/mL (≈ 265 µM) | 32 µg/mL (≈ 66.2 µM) | 32 µg/mL (≈ 66.2 µM) | > 128 µg/mL | MIC [21]: 64 µg/mL (≈ 132 µM); MIC [22]: 0.03 µg/mL (≈ 0.0621 µM); MIC [23]: 64 µg/mL (≈ 132 µM); MIC [24]: 0.5 µg/mL (≈ 1.03 µM); MIC [25]: 64 µg/mL (≈ 132 µM); MIC [26]: > 128 µg/mL; MIC [27]: 32 µg/mL (≈ 66.2 µM); MIC [28]: > 128 µg/mL; MIC [29]: > 128 µg/mL; MIC [30]: > 128 µg/mL; MIC [31]: 64 µg/mL (≈ 132 µM); MIC [32]: > 128 µg/mL; MIC [33]: 128 µg/mL (≈ 265 µM); MIC [34]: 64 µg/mL (≈ 132 µM); MIC [35]: 1 µg/mL (≈ 2.07 µM); MIC [36]: 64 µg/mL (≈ 132 µM); MIC [37]: > 128 µg/mL; MIC [38]: 64 µg/mL (≈ 132 µM)
CO/N=C1\CN(c2nc3c(cc2F)c(=O)c(C(=O)O)cn3[C@@H]2C[C@@H]2F)CC1N (some centres undefined) | 128 µg/mL (≈ 325 µM) | 128 µg/mL (≈ 325 µM) | 64 µg/mL (≈ 163 µM) | 32 µg/mL (≈ 81.4 µM) | 128 µg/mL (≈ 325 µM) | 0.25 µg/mL (≈ 0.636 µM) | 0.867 µg/mL (≈ 2.2 µM) | 0.25 µg/mL (≈ 0.636 µM) | 128 µg/mL (≈ 325 µM) | 128 µg/mL (≈ 325 µM) | 0.5 µg/mL (≈ 1.27 µM) | 2 µg/mL (≈ 5.08 µM) | > 128 µg/mL | 128 µg/mL (≈ 325 µM) | 8 µg/mL (≈ 20.3 µM) | 8 µg/mL (≈ 20.3 µM) | 32 µg/mL (≈ 81.4 µM) | 32 µg/mL (≈ 81.4 µM) | 4 µg/mL (≈ 10.2 µM) | 128 µg/mL (≈ 325 µM) | MIC [21]: 16 µg/mL (≈ 40.7 µM); MIC [22]: 0.5 µg/mL (≈ 1.27 µM); MIC [23]: 8 µg/mL (≈ 20.3 µM); MIC [24]: 1 µg/mL (≈ 2.54 µM); MIC [25]: 8 µg/mL (≈ 20.3 µM); MIC [26]: > 128 µg/mL; MIC [27]: 128 µg/mL (≈ 325 µM); MIC [28]: > 128 µg/mL; MIC [29]: 128 µg/mL (≈ 325 µM); MIC [30]: > 128 µg/mL; MIC [31]: 64 µg/mL (≈ 163 µM); MIC [32]: 128 µg/mL (≈ 325 µM); MIC [33]: 8 µg/mL (≈ 20.3 µM); MIC [34]: 64 µg/mL (≈ 163 µM); MIC [35]: 1 µg/mL (≈ 2.54 µM); MIC [36]: 8 µg/mL (≈ 20.3 µM); MIC [37]: > 128 µg/mL; MIC [38]: 8 µg/mL (≈ 20.3 µM)
NC1CN(c2nc3c(cc2F)c(=O)c(C(=O)O)cn3[C@@H]2C[C@@H]2F)C/C1=N\OCc1ccccc1 (some centres undefined) | > 128 µg/mL | > 128 µg/mL | 32 µg/mL (≈ 68.2 µM) | 16 µg/mL (≈ 34.1 µM) | > 128 µg/mL | 0.5 µg/mL (≈ 1.07 µM) | 1.92 µg/mL (≈ 4.09 µM) | 0.5 µg/mL (≈ 1.07 µM) | 64 µg/mL (≈ 136 µM) | 64 µg/mL (≈ 136 µM) | < 0.008 µg/mL | 1 µg/mL (≈ 2.13 µM) | > 128 µg/mL | 64 µg/mL (≈ 136 µM) | 32 µg/mL (≈ 68.2 µM) | 32 µg/mL (≈ 68.2 µM) | 64 µg/mL (≈ 136 µM) | 32 µg/mL (≈ 68.2 µM) | 16 µg/mL (≈ 34.1 µM) | 128 µg/mL (≈ 273 µM) | MIC [21]: 128 µg/mL (≈ 273 µM); MIC [22]: < 0.008 µg/mL; MIC [23]: 32 µg/mL (≈ 68.2 µM); MIC [24]: 0.5 µg/mL (≈ 1.07 µM); MIC [25]: 32 µg/mL (≈ 68.2 µM); MIC [26]: > 128 µg/mL; MIC [27]: 32 µg/mL (≈ 68.2 µM); MIC [28]: > 128 µg/mL; MIC [29]: > 128 µg/mL; MIC [30]: > 128 µg/mL; MIC [31]: 64 µg/mL (≈ 136 µM); MIC [32]: 64 µg/mL (≈ 136 µM); MIC [33]: 32 µg/mL (≈ 68.2 µM); MIC [34]: 64 µg/mL (≈ 136 µM); MIC [35]: 1 µg/mL (≈ 2.13 µM); MIC [36]: 32 µg/mL (≈ 68.2 µM); MIC [37]: > 128 µg/mL; MIC [38]: 32 µg/mL (≈ 68.2 µM)
